An excerpt weighted towards active compounds, which were near 3.5% of everything screened.
RGS4 inh = human RGS4 inhibition. 310,000 compounds, 0.45% hits. B-score at 10 µM. HEK293 M3R/RGS4 inducible, Fluo-4 calcium flux; stronger effect = higher value; triggered by carbachol at its EC20. P49798. AID 463165;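 active = B-score, a plate-corrected calcium signal, over three deviations above library mean, with baseline fluorescence within five deviations of library mean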;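 also: RGS4 expression induced by doxycycline in cells with stable M3 receptor; B-score is computed from the integrated fluorescence ratio over baseline after carbachol; higher B-score means a larger calcium signal and so more RGS4 inhibition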
Target sequence (P49798 whole entry, looked up): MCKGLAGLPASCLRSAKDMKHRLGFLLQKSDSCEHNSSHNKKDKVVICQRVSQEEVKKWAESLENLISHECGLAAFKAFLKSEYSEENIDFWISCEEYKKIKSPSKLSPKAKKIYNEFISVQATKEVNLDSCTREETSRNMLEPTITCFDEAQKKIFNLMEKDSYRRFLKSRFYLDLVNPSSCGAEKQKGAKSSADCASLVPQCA
MrgX1 antag = antagonists of human MrgX1 receptor; Q96LB2; MRGX1-HEK293 calcium flux, Fluo-4, BAM8-22 antagonism; stronger effect = lower value; B-score at 10 µM; 310,000 compounds, 1.3% hits;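 active = calcium-response B-score plate-corrected more than 3 library SD below zero, starting fluorescence within 5 deviations, no agonist response on first addition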;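 also: peak minus trough fluorescence over baseline after final BAM8-22 challenge near maximal dose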
Target sequence (Q96LB2 whole entry, looked up): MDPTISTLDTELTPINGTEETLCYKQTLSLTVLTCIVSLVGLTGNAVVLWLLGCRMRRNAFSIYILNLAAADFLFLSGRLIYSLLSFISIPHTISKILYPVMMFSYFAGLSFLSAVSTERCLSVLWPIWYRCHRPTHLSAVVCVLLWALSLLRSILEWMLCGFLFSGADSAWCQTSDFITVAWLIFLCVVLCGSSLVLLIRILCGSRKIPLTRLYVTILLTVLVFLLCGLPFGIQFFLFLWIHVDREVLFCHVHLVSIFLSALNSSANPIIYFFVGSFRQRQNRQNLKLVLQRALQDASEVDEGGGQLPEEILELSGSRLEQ
MrgX1 allo act = allosterically activates human MrgX1 receptor signaling | Q96LB2 | MrgX1-HEK293, Fluo-4 calcium flux, FDSS; stronger effect = higher value | B-score at 10 µM | 310,000 compounds, 0.63% hits | AID 588675;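 active = plate-corrected calcium response at least 3 library SD above typical, normal starting fluorescence, not activating the receptor alone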;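 also: compound read alongside a low EC10 to EC30 dose of BAM8-22 agonist; peak minus trough fluorescence over baseline measured at the second addition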
RGS4 act = RGS4 potentiation or activation | HEK293 M3R/inducible RGS4, carbachol calcium flux Fluo4; stronger effect = lower value | B-score at 10 µM | 310,000 compounds, 0.92% hits | AID 463111;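 active = B-score of the integrated calcium signal more than 4 SD below the library mean, with starting fluorescence not abnormally high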;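 also: negative B-score means reduced calcium response which marks RGS4 activation or potentiation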
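test system = M3R-expressing HEK293 line, RGS4 induced by doxycycline | probe or stimulus = carbachol at ECmax as muscarinic agonist stimulus | timing = dye loading 30 min 37 °C, buffer rest 30 min RT | signal = calcium dye Fluo4 fluorescence | evaluation = B score from integrated fluorescence ratio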
MrgX1 ag = agonists of human MrgX1 receptor | B-score at 10 µM | MrgX1-HEK293 cells, Fluo-4 calcium fluorescence, agonist mode; stronger effect = higher value | 310,000 compounds, 0.44% hits;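 active = calcium response B-score plate-corrected fluorescence ratio at least 3 library SD, with starting fluorescence B-score inside 5 SD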
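Test system: Stable human MrgX1 HEK293 cell line | Schedule: Overnight plating before 1 h dye loading | Read-out basis: Baseline-normalised fluorescence change ratio, B-scored | Detection: Kinetic calcium dye fluorescence, Fluo-4 NW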
MrgX1 antag conf = human MrgX1 receptor antagonism, re-confirmation screen; shares compounds with MrgX1 antag; MrgX1-HEK293, BAM8-22 calcium flux, Fluo-4; stronger effect = lower value; remaining BAM8-22 calcium response % of control (stronger effect = lower value), % at 10 µM; 2,300 compounds, 19% hits; AID 602420;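 active = remaining agonist calcium response no higher than 100% minus 3 SD of agonist-only control wells, with starting fluorescence near control levels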;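 also: agonist BAM8-22 given at a near maximal EC90 to ECmax level; peak minus minimum fluorescence divided by baseline after agonist addition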
HEK293 Ca flux = activity in parental HEK293 cells lacking MrgX1. shares compounds with MrgX1 antag. Fluo-4 calcium fluorescence, FDSS. fluorescence ratio F(max-min)/F0 at 10 µM. 4,000 compounds, 2% hits;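 active = duplicate-averaged calcium fluorescence ratio at least three times the standard deviation of buffer wells, a nonspecific response in parental cells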
HEK293 Ca counter = MrgX1 allosteric activator counter-screen hit in parental HEK293 cells; shares compounds with MrgX1 antag; parental HEK293 calcium flux, Fluo-4 fluorescence ratio; stronger effect = higher value; fluorescence ratio F(max-min)/F0 at 10 µM; 4,000 compounds, 0.4% hits; AID 624114;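 active = calcium fluorescence ratio, averaged over duplicates, at least 3 SD of the buffer-well ratio, meaning a nonspecific response in receptor-free cells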;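 also: untransfected parental HEK293 lacking MrgX1 used as counterscreen for MrgX1 allosteric activators; fluorescence change taken during the second addition on a kinetic imager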
HEK293 Ca cntr2 = MrgX1 activator counter-screen hit in parental HEK293 cells | 4,000 compounds, 8.7% hits | fluorescence ratio F(max-min)/F0 at 10 µM | Fluo-4 calcium fluorescence (FDSS); stronger effect = higher value | shares compounds with MrgX1 antag;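 active = calcium fluorescence ratio at least three times the spread of buffer wells, meaning a non-specific response in parental cells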
* marks the source's active call; other numbers are inactive results.

Screening CN(CC(=O)Nc1ccc(F)c(F)c1)S(=O)(=O)c1cccc2nsnc12 returned RGS4 inh inactive, MrgX1 antag -10*, MrgX1 allo act inactive, RGS4 act inactive, MrgX1 ag inactive, MrgX1 antag conf inactive, HEK293 Ca flux inactive, HEK293 Ca counter inactive and HEK293 Ca cntr2 inactive.
Screening COc1c(C)cc(C(=O)C2CCCN(C(=O)CCc3scnc3C)C2)cc1C (centres undefined) returned RGS4 inh inactive, MrgX1 antag inactive, MrgX1 allo act inactive, RGS4 act inactive and MrgX1 ag inactive.
`Cc1ccc2cc(/C=N/NC(=O)c3ccc(F)cc3)c(Cl)nc2c1` gave RGS4 inh inactive, MrgX1 antag inactive, MrgX1 allo act inactive, RGS4 act inactive and MrgX1 ag inactive.
Screening Oc1ccc(C(=S)N2CCCCC2)cc1 returned RGS4 inh inactive, MrgX1 antag -4.8*, MrgX1 allo act inactive, RGS4 act inactive, MrgX1 ag inactive, MrgX1 antag conf inactive, HEK293 Ca flux inactive, HEK293 Ca counter inactive and HEK293 Ca cntr2 inactive.
For Cc1cc(=O)oc2cc(OCc3ccc(C(=O)OCC(=O)Nc4ccccc4OC(F)F)cc3)ccc12 the results were RGS4 inh inactive, MrgX1 antag inactive, MrgX1 allo act inactive, RGS4 act inactive and MrgX1 ag inactive.
`CCOC(=O)c1cccc(C(=O)Nc2nc3ccc(OC)cc3s2)n1` gave RGS4 inh inactive, MrgX1 antag -5*, MrgX1 allo act inactive, RGS4 act inactive, MrgX1 ag inactive, MrgX1 antag conf inactive, HEK293 Ca flux inactive, HEK293 Ca counter inactive and HEK293 Ca cntr2 inactive.
C=C(C)CSc1nc(C)c(Cc2ccccc2)c(=O)[nH]1 was read as RGS4 inh inactive, MrgX1 antag -6.7*, MrgX1 allo act inactive, RGS4 act inactive, MrgX1 ag inactive, MrgX1 antag conf 85%*, HEK293 Ca flux inactive, HEK293 Ca counter inactive and HEK293 Ca cntr2 inactive.
For Cc1nnc(Oc2ccccc2F)c2ccccc12 the results were RGS4 inh inactive, MrgX1 antag -6*, MrgX1 allo act inactive, RGS4 act inactive, MrgX1 ag inactive, MrgX1 antag conf 85%*, HEK293 Ca flux inactive, HEK293 Ca counter inactive and HEK293 Ca cntr2 inactive.
Screening O=C(NCCc1ccccc1)c1cnn2c(C(F)F)cc(C3CC3)nc12 returned RGS4 inh inactive, MrgX1 antag inactive, MrgX1 allo act inactive, RGS4 act inactive and MrgX1 ag inactive.
Screening Cc1cccc(NC(=O)c2oc3ccc(S(=O)(=O)N4CCOCC4)cc3c2C)c1C returned RGS4 inh inactive, MrgX1 antag -4.8*, MrgX1 allo act inactive, RGS4 act inactive, MrgX1 ag inactive, MrgX1 antag conf inactive, HEK293 Ca flux inactive, HEK293 Ca counter inactive and HEK293 Ca cntr2 inactive.
For O=C(NCc1ccc(Cl)cc1)C1CCN(S(=O)(=O)c2cc([N+](=O)[O-])ccc2Cl)CC1 the results were RGS4 inh inactive, MrgX1 antag inactive, MrgX1 allo act inactive, RGS4 act inactive and MrgX1 ag inactive.
Screening CN(C(=O)CN1C(=O)/C(=C/c2ccccc2Cl)SC1=S)C1CCS(=O)(=O)C1 (centres undefined) returned RGS4 inh inactive, MrgX1 antag inactive, MrgX1 allo act inactive, RGS4 act inactive and MrgX1 ag inactive.
`COc1ccc(C(=O)CC(=O)C(=O)Nc2ccc(OC)c(Cl)c2)cc1` gave RGS4 inh inactive, MrgX1 antag -5.1*, MrgX1 allo act inactive, RGS4 act inactive, MrgX1 ag inactive, MrgX1 antag conf inactive, HEK293 Ca flux inactive, HEK293 Ca counter inactive and HEK293 Ca cntr2 inactive.
For Cc1cc(F)ccc1S(=O)(=O)N1CCCCC1CCNC(=O)C(=O)NCc1ccccn1 (centres undefined) the results were RGS4 inh inactive, MrgX1 antag inactive, MrgX1 allo act inactive, RGS4 act inactive and MrgX1 ag inactive.
COc1ccc(C)cc1S(=O)(=O)Nc1ccc(-n2c(C)nc3ccccc3c2=O)cc1 was read as RGS4 inh inactive, MrgX1 antag inactive, MrgX1 allo act inactive, RGS4 act inactive and MrgX1 ag inactive.
CCC1NC(=O)c2ccccc2N1c1cccc(Cl)c1 (centres undefined) was read as RGS4 inh inactive, MrgX1 antag inactive, MrgX1 allo act inactive, RGS4 act inactive and MrgX1 ag inactive.
Screening CCCCN1C2=C(C(=O)CC(C)(C)C2)C(c2ccccc2)C2=C1c1ccccc1C2=O (centres undefined) returned RGS4 inh inactive, MrgX1 antag inactive, MrgX1 allo act inactive, RGS4 act inactive and MrgX1 ag inactive.
`CCOc1ccc(OCCN2C(=O)NC3(CCCc4ccccc43)C2=O)cc1` (centres undefined) gave RGS4 inh inactive, MrgX1 antag -5.5*, MrgX1 allo act inactive, RGS4 act inactive, MrgX1 ag inactive, MrgX1 antag conf inactive, HEK293 Ca flux inactive, HEK293 Ca counter inactive and HEK293 Ca cntr2 inactive.
`CC(=O)Nc1ccc(CN2CCCN(C)CC2)cc1` gave RGS4 inh inactive, MrgX1 antag inactive, MrgX1 allo act inactive, RGS4 act inactive and MrgX1 ag inactive.
`C/C(=N/NC(=O)NC12CC3CC(CC(C3)C1)C2)c1ccccc1` gave RGS4 inh inactive, MrgX1 antag inactive, MrgX1 allo act inactive, RGS4 act inactive and MrgX1 ag inactive.
Screening O=C(Nc1cn(-c2ccccc2)nc1-c1ccc(F)cc1)c1ccccc1 returned RGS4 inh inactive, MrgX1 antag -5.3*, MrgX1 allo act inactive, RGS4 act inactive, MrgX1 ag inactive, MrgX1 antag conf 81%*, HEK293 Ca flux inactive, HEK293 Ca counter inactive and HEK293 Ca cntr2 inactive.
CCOC(=O)c1c(NC(=O)C(NCCN(C)C)c2ccccc2)sc2c1CCCC2 (centres undefined) was read as RGS4 inh inactive, MrgX1 antag inactive, MrgX1 allo act inactive, RGS4 act inactive and MrgX1 ag inactive.
`Cc1ccc2[nH]c(=O)c(CN(CCN3CCOCC3)C(=O)Nc3ccc(F)cc3)cc2c1` gave RGS4 inh inactive, MrgX1 antag -5.2*, MrgX1 allo act inactive, RGS4 act inactive, MrgX1 ag inactive, MrgX1 antag conf inactive, HEK293 Ca flux inactive, HEK293 Ca counter inactive and HEK293 Ca cntr2 inactive.

High-throughput results (PubChem BioAssay)
